Lipid droplet – modulators of hepatic lipid droplet formation; AML12 mouse hepatocytes, oleate lipid droplets, BODIPY imaging; inhibition, % at 6.5 µM; 240,000 tested, 0.4% active; AID 1656;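 active = lipid droplet intensity inhibited by at least 50%, with more than 500 cells counted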
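Test system: AML12 hepatocytes (mouse); reagent: oleate loading, 100 µM; dosing: one dose, 6.5 µM compound; incubation: overnight exposure; signal: fluorescence imaging, 20x objective, two fields per well; read-out basis: % inhibition of corrected integrated BODIPY droplet signal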
CHOP UPR activ – apoptotic UPR (CHOP) activation; activation, % at 10 µM; AID 449763; CHO-CHOP luciferase reporter, luminescence; percent of tunicamycin response over DMSO baseline; 330,000 tested, 0.34% active;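 active = at 10 µM dose, activation of 40% or more, normalized to positive control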;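 note: 100% = tunicamycin at 10 µg/mL and 0% = DMSO alone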
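Material: CHO-CHOP cells, stable luciferase reporter of PERK-eIF2a-CHOP signalling; quantity: 500 reporter cells seeded per well; buffer or medium: F12 medium containing 10% fetal bovine serum; compound: one dose, 10 µM in 0.5% DMSO; incubation: 6 h compound treatment, 37 °C; measured by: Steady-Glo luciferase luminescence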
CHOP inh – inhibitors of CHOP induction in ER stress response. 220,000 tested, 3.8% active. AID 2732. inhibition, % at 10 µM. CHO-K1 CHOP-promoter luciferase, tunicamycin-induced, 15-18 h;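 active = compounds that reduced the stress-induced luciferase reporter signal by more than about 70% of percent inhibition, limit read from the data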;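 note: 0% = tunicamycin plus vehicle and 100% = wells without tunicamycin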
XBP1 UPR activ – adaptive UPR (XBP1) activation; CHO-XBP1 luciferase reporter, IRE1-XBP1 UPR activation, luminescence; percent of tunicamycin response, DMSO as zero; activation, % at 20 µM; 330,000 tested, 0.33% active;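 active = versus positive control, 20 µM dose yields 30% or more activation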;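 note: 100% = tunicamycin at 10 µg/mL and 0% = DMSO only wells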
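Material – CHO cell line with stable XBP1 luciferase reporter · Buffer or medium – F12 plus 10% FBS · Compound – single point, 20 µM final compound, 1% DMSO · Schedule – 16-18 h cell attachment at 37 °C, then 6 h compound exposure · Signal – Steady-Glo luminescence read · Benchmarks – high control tunicamycin 10 µg/mL final, low control DMSO vehicle only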
ANO1 block – inhibitors of mouse TMEM16A calcium-activated chloride channel; HEK293 TMEM16A/YFP iodide influx fluorescence, ionomycin; 310,000 tested, 1.2% active; normalized B-score (activity score, 25-100; higher = stronger inhibition) at 10 µM; Q8BHY3;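 active = ratio plate-corrected score three or more library SD toward inhibition, starting fluorescence score within five deviations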;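 note: score derived from kinetic fluorescence span divided by baseline fluorescence per well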
ANO1 activ – activators or potentiators of mouse TMEM16A chloride channel; Q8BHY3; HEK293 TMEM16A/YFP-H148Q/I152L, iodide quench fluorescence; active compounds read low; 340,000 tested, 0.3% active; B-score at 10 µM;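 active = fluorescence-ratio B-score plate-corrected deviation score at least 3 library SD below zero, with starting fluorescence score within 5 deviations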;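 note: channel opened by trigger with iodide after compound preincubation; score built on the fluorescence ratio of max minus min over baseline; more negative score means more quench and so TMEM16A activation or potentiation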
Starred values were filed as active, the others as inactive. A selection: hits, their analogues and other compounds. The true share with any hit is near 4.2%.

Results for CCOc1ccc(Nc2nnc(SCc3nc4ccccc4c(=O)[nH]3)s2)cc1 ?
Lipid droplet: -4.0; CHOP UPR activ: 1.1; CHOP inh: 95.9*; XBP1 UPR activ: 2.8; ANO1 block: inactive; ANO1 activ: inactive

What do the screens show for `Oc1c(C=Nc2cccc3cccnc23)sc2ccccc12`?
Lipid droplet: 3.3; CHOP UPR activ: 58.6*; CHOP inh: -48.1; XBP1 UPR activ: 38.9*; ANO1 block: inactive

Results for Cc1cccc(NC(=O)C(=O)NCC2CCCN2S(=O)(=O)c2ccccc2)c1 (stereo not given) ?
CHOP UPR activ: 0.1; XBP1 UPR activ: -1.8; ANO1 block: inactive; ANO1 activ: inactive

Results for O=C(N/N=C/c1cccnc1)c1cc(-c2ccc(Cl)cc2)nc2ccccc12 ?
CHOP UPR activ: 0.8; XBP1 UPR activ: -1.0; ANO1 block: inactive; ANO1 activ: inactive

What do the screens show for `Cc1ccc(N=C2NC(=O)S/C2=C\c2ccco2)cc1`?
Lipid droplet: -1.0; CHOP UPR activ: 2.4; CHOP inh: 99.8*; XBP1 UPR activ: 2.0; ANO1 block: inactive; ANO1 activ: inactive

Results for CC(=O)N/C(=C\c1ccc(F)cc1)C(=O)N(C)C ?
Lipid droplet: -9.9; CHOP UPR activ: 1.9; CHOP inh: -9.6; XBP1 UPR activ: -2.9; ANO1 block: inactive; ANO1 activ: inactive

Results for CCCCCn1c(=O)c(-c2nc3ccccc3[nH]2)c(O)c2ccccc21 ?
Lipid droplet: 18.9; CHOP UPR activ: 0.4; CHOP inh: 85.7*; XBP1 UPR activ: -3.2; ANO1 block: inactive; ANO1 activ: inactive

Results for Cc1cnn(C(=S)NCc2ccc(Cl)cc2)c1 ?
Lipid droplet: -17.4; CHOP UPR activ: -1.5; CHOP inh: 73.6*; XBP1 UPR activ: 1.9; ANO1 block: inactive

What do the screens show for `Cc1c(C=O)c2ccccn2c1C(=O)c1ccccc1`?
Lipid droplet: 5.3; CHOP UPR activ: -2.4; CHOP inh: 72.0*; XBP1 UPR activ: 1.2; ANO1 block: inactive; ANO1 activ: inactive

How did Cn1c(=O)[nH]c(=O)c2c1nc(N1CCCCCC1)n2CCCSc1nc2ccccc2o1 do in these assays?
Lipid droplet: -3.3; CHOP UPR activ: 1.7; CHOP inh: 95.1*; XBP1 UPR activ: 10.5; ANO1 block: inactive; ANO1 activ: inactive

How did O=Nc1c2cc(-c3ccccc3)[nH]nc-2c2ccccc12 do in these assays?
Lipid droplet: -3.0; CHOP inh: 92.0*; ANO1 activ: inactive

What do the screens show for `COc1ccc(CN2CCN(C(=O)C3CCN(C(=O)Nc4ccccc4)CC3)CC2)cc1OC`?
CHOP UPR activ: -0.1; XBP1 UPR activ: -3.3; ANO1 activ: inactive

What do the screens show for `Cn1c(=NC(=O)c2cccc([N+](=O)[O-])c2)sc2ccccc21`?
Lipid droplet: -21.2; CHOP UPR activ: 17.8; CHOP inh: 73.3*; XBP1 UPR activ: 6.2; ANO1 block: inactive; ANO1 activ: inactive

Results for COC(=O)c1sc(S(=O)(=O)Nc2c(C)nn(C)c2C)c(C(=O)OC)c1C ?
CHOP UPR activ: 1.2; XBP1 UPR activ: -3.4; ANO1 activ: inactive

Results for CCC1CCCCN1Cc1nc2c(c(=O)n(C)c(=O)n2C)n1Cc1ccccc1 (stereo not given) ?
Lipid droplet: -14.2; CHOP UPR activ: -0.2; CHOP inh: 82.9*; XBP1 UPR activ: -0.9; ANO1 block: inactive; ANO1 activ: inactive

Results for COc1c(Cl)cnn(-c2ccc(C)cc2)c1=O ?
Lipid droplet: -0.9; CHOP UPR activ: 3.3; CHOP inh: -53.0; XBP1 UPR activ: -1.1; ANO1 block: inactive; ANO1 activ: inactive

How did COc1ccc(C2CC(c3cccs3)=NN2C(=O)CSc2nc3c(cnn3-c3ccccc3)c(=O)[nH]2)cc1 (stereo not given) do in these assays?
Lipid droplet: -34.3; CHOP UPR activ: 4.3; CHOP inh: 76.0*; XBP1 UPR activ: 0.0; ANO1 block: inactive; ANO1 activ: inactive

Results for Cc1ccc(C)c(NC(=O)C2CCCN2S(=O)(=O)c2ccc3c(c2)n(C)c(=O)c(=O)n3C)c1 (stereo not given) ?
Lipid droplet: -1.4; CHOP UPR activ: -0.4; CHOP inh: -14.0; XBP1 UPR activ: -1.6; ANO1 block: inactive; ANO1 activ: inactive

Results for CN1C(=O)/C(=C/c2ccccc2Cl)Sc2ccc(C(=O)N3CCCC3)cc21 ?
Lipid droplet: -8.4; CHOP UPR activ: 4.6; XBP1 UPR activ: -1.8; ANO1 block: 100*; ANO1 activ: inactive

Results for Cc1sc2cc3c(c(C(=O)c4ccccc4)[n+]2c1C)-c1cccc2cccc-3c12 ?
Lipid droplet: -47.0; CHOP inh: -19.3; ANO1 block: 100*

Results for Cc1cc(Nc2c(C)n(C)n(-c3ccccc3)c2=O)c2ccccc2n1 ?
Lipid droplet: 26.1; CHOP UPR activ: 1.8; CHOP inh: -7.0; XBP1 UPR activ: -0.2; ANO1 block: inactive; ANO1 activ: inactive

How did O=C(c1ccc([N+](=O)[O-])s1)N1CCN(c2ccc(C(F)(F)F)cn2)CC1 do in these assays?
Lipid droplet: -12.1; CHOP UPR activ: 1.4; XBP1 UPR activ: 3.1; ANO1 block: inactive; ANO1 activ: inactive

Results for CC(C)(C)c1ccc(C(=O)NCCC(=O)N2CCN(c3ncccn3)CC2)cc1 ?
Lipid droplet: -1.8; CHOP UPR activ: 0.5; CHOP inh: -18.3; XBP1 UPR activ: -1.0; ANO1 block: 100*; ANO1 activ: inactive

What do the screens show for `O=C(Nc1ccccc1)C1CC(=O)N(C2CCCCC2)C1` (stereo not given)?
CHOP UPR activ: -0.8; CHOP inh: 11.8; XBP1 UPR activ: -0.1; ANO1 block: inactive; ANO1 activ: -7.73*

What do the screens show for `CCN(CC)CCCCNc1ncc2cc(-c3cc(OC)cc(OC)c3)c(NC(=O)NC(C)(C)C)nc2n1`?
Lipid droplet: -1.9; CHOP UPR activ: 10.5; XBP1 UPR activ: 8.0; ANO1 block: inactive; ANO1 activ: inactive

What do the screens show for `O=C(CSc1nccc(=O)[nH]1)N1CCN(c2ccccc2)CC1`?
Lipid droplet: -7.3; CHOP UPR activ: -2.1; CHOP inh: 3.5; XBP1 UPR activ: -2.8; ANO1 block: inactive; ANO1 activ: inactive

Results for O=C1/C(=C/Nc2ccc3c(c2)OCO3)CCc2ccccc21 ?
Lipid droplet: 9.2; CHOP UPR activ: -7.1; CHOP inh: 76.7*; XBP1 UPR activ: -11.1; ANO1 block: inactive; ANO1 activ: inactive

From PubChem
